Measured values published in ChEMBL document CHEMBL3124833, “Achiral pyrazinone-based inhibitors of the hepatitis C virus NS3 protease and drug-resistant variants with elongated substituents directed toward the S2 pocket” (J Med Chem, 2014).
Converted amounts (≈) assume the structure as drawn.

What was measured:
[1] = Inhibition of full-length wild-type HCV NS3 protease; parameters: species or system Hepacivirus hominis
In short: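 Ki was determined in vitro with full-length NS3 protease (genotype 1a construct, expressed and purified by earlier methods) and the central part of NS4A as cofactor.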

[2] = Half life in human liver microsomes at 1 uM by LC-MS/MS analysis; assay type: ADME
In short: (§1)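 Compounds were incubated with pooled human liver microsomes (0.5 mg/mL) over 0–40 min. In vitro t1/2 and intrinsic clearance (Clint, μL/min/mg) were calculated with previously published models.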

[3] = Intrinsic clearance in human liver microsomes at 1 uM up to 40 mins by LC-MS/MS analysis in presence of NADPH; assay type: ADME; in short: as §1
[4] = Apparent permeability from apical to basolateral side in human Caco2 cells at 10 uM by LC-MS analysis; assay type: ADME, cell-based; conditions: Caco-2
In short: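 Apparent permeability coefficients (Papp) were derived from transport rates across Caco-2 cell monolayers. The assay used a modified, more physiological medium because the compounds adsorbed strongly to plasticware.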

[5] = Solubility of the compound in phosphate buffered saline at pH 7.4 after 1 hr by LC-MS/MS analysis; assay type: physicochemical
In short: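 Solubility was measured in phosphate-buffered saline at pH 7.4 with a final DMSO concentration of 1%.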

NS3 protease [6] = target: NS3 protease (Hepacivirus C, UniProt C1KIQ2, D168V); assay: Inhibition of full-length HCV NS3 protease D168V mutant; parameters: species or system Hepacivirus hominis
In short: (§2)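 Ki determined in vitro against full-length NS3 protease variants carrying A156T, D168V or R155K substitutions, with the central part of NS4A as cofactor. Enzymes were expressed and purified by previously published methods. The R155K variant (genotype 1a) had the Arg→Lys change introduced at position 155 by PCR.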

NS3 protease [7] = target: NS3 protease (Hepatitis C virus subtype 1b, UniProt Q0ZMF1, A156T); assay: Inhibition of full-length HCV NS3 protease A156T mutant; parameters: species or system Hepacivirus hominis; in short: as §2

Cc1c(Cl)nc(NC(=O)OC(C)(C)C)c(=O)n1C(C(=O)Nc1ccccc1C(=O)NS(=O)(=O)c1ccc(C(F)(F)F)cc1)c1ccccc1 (configuration not stated)
Ki [1]: 3800 nM

CC(C)(C)NC(=O)Nc1nc(Cl)c(-c2ccc(Br)cc2)n(CC(=O)Nc2ccccc2C(=O)NS(=O)(=O)c2ccc(C(F)(F)F)cc2)c1=O
Ki [1]: 380 nM

CC(C)(C)NC(=O)Nc1nc(Cl)c(-c2cccc(Br)c2)n(CC(=O)Nc2ccccc2C(=O)NS(=O)(=O)c2ccc(C(F)(F)F)cc2)c1=O
Ki [1]: 600 nM

CC(C)(C)NC(=O)Nc1nc(Cl)c(-c2ccccc2Br)n(CC(=O)Nc2ccccc2C(=O)NS(=O)(=O)c2ccc(C(F)(F)F)cc2)c1=O
Ki [1]: 400 nM

CC(C)(C)NC(=O)Nc1nc(Cl)c(Cc2ccc(Br)cc2)n(CC(=O)Nc2ccccc2C(=O)NS(=O)(=O)c2ccc(C(F)(F)F)cc2)c1=O
Ki [1]: 440 nM

CC(C)(C)NC(=O)Nc1nc(Cl)c(Cc2cccc(Br)c2)n(CC(=O)Nc2ccccc2C(=O)NS(=O)(=O)c2ccc(C(F)(F)F)cc2)c1=O
Ki [1]: 290 nM

CC(C)(C)NC(=O)Nc1nc(Cl)c(Cc2ccccc2Br)n(CC(=O)Nc2ccccc2C(=O)NS(=O)(=O)c2ccc(C(F)(F)F)cc2)c1=O
Ki [1]: 250 nM

CC(C)(C)NC(=O)Nc1nc(Cl)c(-c2ccc(-c3cccnc3)cc2)n(CC(=O)Nc2ccccc2C(=O)NS(=O)(=O)c2ccc(C(F)(F)F)cc2)c1=O
half-life at 1 µM [2]: 82 min
microsomal CLint at 1 µM [3]: 17 µL/min/mg
Papp A→B at 10 µM [4]: 7 ×10⁻⁶ cm/s
solubility at 1 h [5]: 53 µM (≈ 41.5 µg/mL)
Ki (NS3 protease [6]): 1520 nM
Ki (NS3 protease [7]): 740 nM
Ki [1]: 440 nM

CC(C)(C)NC(=O)Nc1nc(Cl)c(-c2cccc(-c3cccnc3)c2)n(CC(=O)Nc2ccccc2C(=O)NS(=O)(=O)c2ccc(C(F)(F)F)cc2)c1=O
Ki [1]: 390 nM

CC(C)(C)NC(=O)Nc1nc(Cl)c(-c2ccccc2-c2cccnc2)n(CC(=O)Nc2ccccc2C(=O)NS(=O)(=O)c2ccc(C(F)(F)F)cc2)c1=O
Ki [1]: 2100 nM

CC(C)(C)NC(=O)Nc1nc(Cl)c(Cc2ccc(-c3cccnc3)cc2)n(CC(=O)Nc2ccccc2C(=O)NS(=O)(=O)c2ccc(C(F)(F)F)cc2)c1=O
Ki [1]: 540 nM

CC(C)(C)NC(=O)Nc1nc(Cl)c(Cc2cccc(-c3cccnc3)c2)n(CC(=O)Nc2ccccc2C(=O)NS(=O)(=O)c2ccc(C(F)(F)F)cc2)c1=O
Ki [1]: 810 nM

CC(C)(C)NC(=O)Nc1nc(Cl)c(Cc2ccccc2-c2cccnc2)n(CC(=O)Nc2ccccc2C(=O)NS(=O)(=O)c2ccc(C(F)(F)F)cc2)c1=O
Ki [1]: 1100 nM

CC(C)(C)NC(=O)Nc1nc(Cl)c(Cc2ccccc2)n(C(C(=O)Nc2ccccc2C(=O)NS(=O)(=O)c2ccc(C(F)(F)F)cc2)c2ccccc2)c1=O (configuration not stated)
Ki [1]: 700 nM

CC(C)(C)NC(=O)Nc1nc(Cl)cn(CC(=O)Nc2ccccc2C(=O)NS(=O)(=O)c2ccc(C(F)(F)F)cc2)c1=O
Ki [1]: 1900 nM

CC(C)(C)NC(=O)Nc1nc(Cl)c(CCc2ccccc2)n(CC(=O)Nc2ccccc2C(=O)NS(=O)(=O)c2ccc(C(F)(F)F)cc2)c1=O
half-life at 1 µM [2]: > 100 min
microsomal CLint at 1 µM [3]: < 13 µL/min/mg
Papp A→B at 10 µM [4]: 0.3 ×10⁻⁶ cm/s
solubility at 1 h [5]: 23 µM (≈ 16.9 µg/mL)
Ki [1]: 120 nM

CC(C)(C)NC(=O)Nc1nc(Cl)c(CCCc2ccccc2)n(CC(=O)Nc2ccccc2C(=O)NS(=O)(=O)c2ccc(C(F)(F)F)cc2)c1=O
Ki [1]: 140 nM

CC(C)(C)NC(=O)Nc1nc(Cl)c(COCc2ccccc2)n(CC(=O)Nc2ccccc2C(=O)NS(=O)(=O)c2ccc(C(F)(F)F)cc2)c1=O
half-life at 1 µM [2]: 81 min
microsomal CLint at 1 µM [3]: 17 µL/min/mg
Papp A→B at 10 µM [4]: 4 ×10⁻⁶ cm/s
solubility at 1 h [5]: 22 µM (≈ 16.5 µg/mL)
Ki [1]: 560 nM

CC(C)(C)NC(=O)Nc1nc(Cl)c(Cc2ccc3ccccc3c2)n(CC(=O)Nc2ccccc2C(=O)NS(=O)(=O)c2ccc(C(F)(F)F)cc2)c1=O
Ki [1]: 330 nM

CC(C)(C)NC(=O)Nc1nc(Cl)c(Cc2cccc3ccccc23)n(CC(=O)Nc2ccccc2C(=O)NS(=O)(=O)c2ccc(C(F)(F)F)cc2)c1=O
Ki [1]: 290 nM

CCCCCc1c(Cl)nc(NC(=O)NC(C)(C)C)c(=O)n1CC(=O)Nc1ccccc1C(=O)NS(=O)(=O)c1ccc(C(F)(F)F)cc1
half-life at 1 µM [2]: 42 min
microsomal CLint at 1 µM [3]: 33 µL/min/mg
Papp A→B at 10 µM [4]: 0.04 ×10⁻⁶ cm/s
solubility at 1 h [5]: 21 µM (≈ 14.7 µg/mL)
Ki [1]: 160 nM

CC(C)(C)NC(=O)Nc1nc(Cl)c(CCC2CCCCC2)n(CC(=O)Nc2ccccc2C(=O)NS(=O)(=O)c2ccc(C(F)(F)F)cc2)c1=O
half-life at 1 µM [2]: 27 min
microsomal CLint at 1 µM [3]: 52 µL/min/mg
Papp A→B at 10 µM [4]: 0.12 ×10⁻⁶ cm/s
solubility at 1 h [5]: 31 µM (≈ 22.9 µg/mL)
Ki (NS3 protease [6]): 320 nM
Ki (NS3 protease [7]): 170 nM
Ki [1]: 110 nM

Cc1c(Cl)nc(NC(=O)NC(C)(C)C)c(=O)n1C(C(=O)NC(CC1CCC1)C(=O)C(N)=O)c1ccccc1 (configuration not stated)
Ki [1]: 6200 nM

CC(C)(C)NC(=O)Nc1nc(Cl)c(Cc2ccccc2)n(CC(=O)Nc2ccccc2C(=O)NS(=O)(=O)c2ccc(C(F)(F)F)cc2)c1=O
Ki [1]: 660 nM

CC(C)(C)NC(=O)Nc1nc(Cl)c(Cc2ccccc2)n(CC(=O)NC(CC2CCC2)C(=O)C(N)=O)c1=O (configuration not stated)
Ki [1]: 7100 nM

Cc1c(Cl)nc(NC(=O)NC(C)(C)C)c(=O)n1C(C(=O)Nc1ccccc1C(=O)NS(=O)(=O)c1ccc(C(F)(F)F)cc1)c1ccccc1 (racemic)
half-life at 1 µM [2]: 54 min
microsomal CLint at 1 µM [3]: 26 µL/min/mg
Papp A→B at 10 µM [4]: 1.1 ×10⁻⁶ cm/s
solubility at 1 h [5]: 38 µM (≈ 27.3 µg/mL)
Ki (NS3 protease [6]): 1260 nM
Ki (NS3 protease [7]): 930 nM
Ki [1]: 390 nM

COc1ccc2c(O[C@@H]3C[C@H]4C(=O)N[C@]5(C(=O)O)C[C@H]5/C=C\CCCCC[C@H](NC(=O)OC5CCCC5)C(=O)N4C3)cc(-c3csc(NC(C)C)n3)nc2c1 [CILUPREVIR]
Ki (NS3 protease [6]): 200 nM
Ki (NS3 protease [7]): 120 nM
Ki [1]: 0.089 nM

CCC[C@H](NC(=O)[C@@H]1[C@H]2CCC[C@H]2CN1C(=O)[C@@H](NC(=O)[C@@H](NC(=O)c1cnccn1)C1CCCCC1)C(C)(C)C)C(=O)C(=O)NC1CC1 [TELAPREVIR]
Ki (NS3 protease [6]): 3.9 nM
Ki (NS3 protease [7]): 6100 nM
Ki [1]: 15 nM
